Data reported in paper PMC4874899 (Cell chemical biology, 2016).

How the values were obtained:
cells [1] = test: Cytosolic penetration / endosomal escape by fluorescence microscopy; type: cell-based; conditions: retro-2 20 µM, 30 min prior to dfTAT (3 µM, 1 h)
Method in brief: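 Cells at 80–90% confluency (48 h) pretreated 30 min with 20 µM retro-2, then 3 µM dfTAT for 1 h at 37 °C in serum-free L-15. Washed with heparin-containing L-15 (1 mg/mL); SYTOX (5 µM) stained cells excluded. Imaged at 37 °C; % nucleoli-positive cells of bright-field total, >500 cells per experiment, triplicates; t-test.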

[2] = test system: mEmerald-TGOLN2 transport; test: Retrograde transport of the TGN marker mEmerald-TGOLN2; type: cell-based; conditions: retro-2 20 µM
[3] = test system: L.E. LUVs (77:19:4 BMP:PC:PE); conditions: monomeric TAT; ref Yang et al., 2010; cited from earlier work
cells [4] = conditions: ref Gao et al., 2009; Gillmeister et al., 2011; Lee et al., 2010; cited from earlier work

Molecule	effect on dfTAT-mediated endosomal escape (cells [1])	inhibition of transport of TGN marker mEmerald-TGOLN2 [2]	effect on BMP-containing liposomes [3]	escape from the endocytic pathway (cells [4])
Cc1ccc(C=Nc2ccccc2C(=O)Nc2ccccc2)s1 [retro-2]	had no effect on dfTAT-mediated escape	capable of inhibiting the transport	–	–
RKKRRQRRR [TAT]	–	–	leaky fusion	only at a very low efficiency
